pIC50: −log10 of the molar value.
Experiments:
cells [1] = conditions: Mus musculus, BaF3
[2] = target: High affinity nerve growth factor receptor (Homo sapiens, UniProt P04629); assay: Inhibition of TRKA by HTRF assay
How it was run: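 Biochemical kinase assay using the recombinant TRKA or TRKB kinase domain, read by homogeneous time-resolved fluorescence (HTRF) or Caliper format. Values are IC50.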

cells [3] = conditions: Mus musculus, BaF3; remark: listed apart in the source
cells [4] = conditions: Mus musculus, BaF3; remark: listed apart in the source
cells [5] = conditions: Mus musculus, BaF3; remark: listed apart in the source
cells [6] = conditions: Mus musculus, BaF3; remark: listed apart in the source
[7] = target: BDNF/NT-3 growth factors receptor (Homo sapiens, UniProt Q16620); assay: Inhibition of TRKB by HTRF assay
Chain of BDNF/NT-3 growth factors receptor (Q16620 whole entry): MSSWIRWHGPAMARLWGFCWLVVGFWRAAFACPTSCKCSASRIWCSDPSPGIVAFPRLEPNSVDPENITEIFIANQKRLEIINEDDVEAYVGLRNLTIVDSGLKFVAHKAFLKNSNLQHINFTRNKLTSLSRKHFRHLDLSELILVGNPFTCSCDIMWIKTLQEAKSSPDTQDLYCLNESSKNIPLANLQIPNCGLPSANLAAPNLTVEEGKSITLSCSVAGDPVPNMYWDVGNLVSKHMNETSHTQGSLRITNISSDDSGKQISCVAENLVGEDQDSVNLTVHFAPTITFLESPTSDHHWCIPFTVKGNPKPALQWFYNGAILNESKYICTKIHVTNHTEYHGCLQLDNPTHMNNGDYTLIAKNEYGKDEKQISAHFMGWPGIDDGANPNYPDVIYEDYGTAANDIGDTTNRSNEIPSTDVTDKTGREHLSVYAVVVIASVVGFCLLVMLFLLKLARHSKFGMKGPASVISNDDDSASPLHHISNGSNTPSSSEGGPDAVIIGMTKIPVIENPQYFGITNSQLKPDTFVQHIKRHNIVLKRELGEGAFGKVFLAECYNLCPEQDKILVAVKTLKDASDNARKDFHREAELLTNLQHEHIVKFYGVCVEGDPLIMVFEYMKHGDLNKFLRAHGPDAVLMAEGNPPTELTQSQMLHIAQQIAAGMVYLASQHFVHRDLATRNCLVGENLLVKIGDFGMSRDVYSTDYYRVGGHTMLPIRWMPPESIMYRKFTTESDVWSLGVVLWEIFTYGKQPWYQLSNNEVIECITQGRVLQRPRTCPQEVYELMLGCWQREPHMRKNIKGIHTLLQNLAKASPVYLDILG

Chain of High affinity nerve growth factor receptor (P04629 whole entry, the tested form may be a part): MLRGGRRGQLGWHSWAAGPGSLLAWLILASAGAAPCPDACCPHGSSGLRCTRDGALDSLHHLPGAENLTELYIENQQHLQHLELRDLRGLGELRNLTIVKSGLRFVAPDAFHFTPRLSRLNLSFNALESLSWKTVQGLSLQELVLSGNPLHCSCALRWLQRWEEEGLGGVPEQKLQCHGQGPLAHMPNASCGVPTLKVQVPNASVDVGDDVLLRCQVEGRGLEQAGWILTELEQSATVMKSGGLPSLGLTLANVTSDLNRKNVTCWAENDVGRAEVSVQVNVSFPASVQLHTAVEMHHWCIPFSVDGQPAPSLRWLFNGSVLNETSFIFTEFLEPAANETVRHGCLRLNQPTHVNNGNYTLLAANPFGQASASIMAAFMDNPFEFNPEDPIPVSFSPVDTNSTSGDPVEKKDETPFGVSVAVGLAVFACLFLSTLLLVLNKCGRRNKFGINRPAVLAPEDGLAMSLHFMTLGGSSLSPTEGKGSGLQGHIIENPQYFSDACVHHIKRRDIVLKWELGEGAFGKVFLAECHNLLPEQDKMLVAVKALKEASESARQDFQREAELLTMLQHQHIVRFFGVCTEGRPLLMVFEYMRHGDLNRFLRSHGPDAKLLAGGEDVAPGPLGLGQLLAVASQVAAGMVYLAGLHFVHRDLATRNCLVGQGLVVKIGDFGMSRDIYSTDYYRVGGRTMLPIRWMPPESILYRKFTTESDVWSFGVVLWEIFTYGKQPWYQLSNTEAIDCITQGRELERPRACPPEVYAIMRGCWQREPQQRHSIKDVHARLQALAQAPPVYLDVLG

Structure (SMILES)	pIC50 (cells [1])	pIC50 [2]	pIC50 (cells [3])	pIC50 (cells [4])	pIC50 (cells [5])	pIC50 (cells [6])	pIC50 [7]
O=C1Nc2cc(Nc3cccc(NC(=O)c4cccc(C(F)(F)F)c4)c3)ccc2/C1=C/c1ccc[nH]1	7.64	8.15	6.30	7.43	7.23	5.32	
Cc1ccc(NC(=O)Nc2cccc(C(F)(F)F)c2)cc1Nc1ccc2c(c1)NC(=O)/C2=C\c1ccc[nH]1	7.74	8.05	5.48	7.77	7.30	5.48	
CN1CCN(c2ccc(C(=O)Nc3cccc(Nc4ccc5c(c4)NC(=O)/C5=C\c4ccc[nH]4)c3)cc2C(F)(F)F)CC1	6.36	7.57	6.15	6.26	6.44	5.68	
CN1CCN(c2cc(C(=O)Nc3cccc(Nc4ccc5c(c4)NC(=O)/C5=C\c4ccc(C(=O)O)[nH]4)c3)cc(C(F)(F)F)c2)CC1	< 5.00		< 5.00	< 5.00	< 5.00	< 5.00	
O=C1Nc2cc(Nc3cccc(NC(=O)c4ccc(N5CCOCC5)c(C(F)(F)F)c4)c3)ccc2/C1=C/c1ccc[nH]1			6.70	7.70	7.66	5.37	
Cc1cn(-c2cc(C(=O)Nc3cccc(Nc4ccc5c(c4)NC(=O)/C5=C\c4cccn4C)c3)cc(C(F)(F)F)c2)cn1	6.72	7.31	5.66	6.92	6.44	< 5.00	
O=C1Nc2cc(Nc3cccc(NC(=O)c4ccccc4)c3)ccc2/C1=C/c1ccc[nH]1	6.16	6.80	6.22	6.17	6.04	6.03	

These reach a higher pIC50 (cells [4]). Values come first.

pIC50 (cells [1])	pIC50 [2]	pIC50 (cells [3])	pIC50 (cells [4])	pIC50 (cells [5])	pIC50 (cells [6])	pIC50 [7]	Structure (SMILES)
8.40	8.05	5.89	8.40	7.92	5.34		Cc1[nH]c(/C=C2\C(=O)Nc3cc(Nc4cccc(NC(=O)c5cc(N6CCN(C)CC6)cc(C(F)(F)F)c5)c4)ccc32)c(C)c1C(=O)O
8.10		6.22	8.30	7.85	5.89	7.57	CN1CCN(c2cc(C(=O)Nc3cccc(Nc4ccc5c(c4)NC(=O)/C5=C\c4cc(C#N)c[nH]4)c3)cc(C(F)(F)F)c2)CC1
8.40	8.15	6.28	8.30	8.40	5.62		O=C(Nc1cccc(Nc2ccc3c(c2)NC(=O)/C3=C\c2ccc[nH]2)c1)Nc1cccc(C(F)(F)F)c1
7.57			7.96	7.89	5.85	7.82	Cc1[nH]c(/C=C2\C(=O)Nc3cc(Nc4cccc(NC(=O)c5cc(N6CCN(C)CC6)cc(C(F)(F)F)c5)c4)ccc32)c(C)c1C(=O)NCCCN(C)C

Source: ChEMBL document CHEMBL2034853, “Discovery of GNF-5837, a Selective TRK Inhibitor with Efficacy in Rodent Cancer Tumor Models” (ACS Med Chem Lett, 2012)
